Measurements taken from ChEMBL document CHEMBL3414521, “Discovery of the 2-phenyl-4,5,6,7-Tetrahydro-1H-indole as a novel anti-hepatitis C virus targeting scaffold” (Eur J Med Chem, 2015).
The source made the active and inactive calls. The rule behind the calls is not given here.

Columns and labels:
Hepatitis C virus [1] = experiment: Antiviral activity against HCV genotype 1b infected in HuH7/Rep-Feo1b cells at 50 uM by firefly luciferase reporter gene assay; type: functional, Hepacivirus hominis; conditions: for inhibition at 50 µM: Huh-7; for inhibition: Hepacivirus hominis
Method in brief: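 Replicon reporter cells (gt 1b in Huh7/Rep-Feo1b, firefly luciferase; gt 2a in Huh7.5-FGR-JC1-Rluc2A, Renilla luciferase) kept in DMEM with 10% FCS and 0.5 mg/mL G418, 37 °C, 5% CO2. About 1×10^4 cells per well were treated at 50 μM for 48 h in 1.0% DMSO. Luciferase signal was read relative to DMSO-treated cells as % inhibition.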

Hepatitis C virus [2] = experiment: Antiviral activity against HCV genotype 2a infected in HuH7.5-FGR-JC1_Rluc2A cells at 50 uM by […] luciferase reporter gene assay; type: functional, Hepacivirus hominis; conditions: for inhibition: Hepacivirus hominis
[3] = Cytotoxicity against human Huh7.5 cells after 48 hrs by MTS assay; type: cell-based; conditions: huh-7, 48 h
Method in brief: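 Parental Huh7.5 cells grown in DMEM with 10% FCS without G418, 37 °C, 5% CO2; treated at 6–8 doses for 48 h. Viability by MTS bioreduction to formazan; CC50 as concentration halving MTS conversion relative to DMSO controls, mean ± SD of three independent experiments.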

Hepatitis C virus [4] = experiment: Antiviral activity against HCV genotype 2a infected in HuH7.5-FGR-JC1_Rluc2A cells by […]; type: functional, Hepacivirus hominis
[5] = Selectivity index, ratio of CC50 for human Huh7.5 cells to EC50 for HCV genotype 2a infected in HuH7.5-FGR-JC1_Rluc2A cells; design: species or system Huh-7
[6] = Selectivity index, ratio of CC50 for human Huh7.5 cells to EC50 for HCV genotype 1b infected in HuH7/Rep-Feo1b cells; design: species or system Huh-7
Hepatitis C virus [7] = experiment: Antiviral activity against HCV genotype 1b infected in HuH7/Rep-Feo1b cells by firefly luciferase reporter gene assay; type: functional, cell-based, Hepacivirus hominis; conditions: Huh-7
Method in brief: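 Huh7 cells carrying autonomously replicating gt 1b replicon with firefly luciferase reporter; ~1×10^4 cells/well treated 48 h, 1.0% DMSO final. Primary screen at 50 μM; actives titrated over 8–12 quarter-log dilutions. Luciferase signal relative to DMSO-treated controls; EC50 from dose-response curves, mean ± SD of three independent experiments.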

SMILES | inhibition at 50 µM (Hepatitis C virus [1]) [%] | inhibition at 50 µM (Hepatitis C virus [2]) [%] | CC50 [3] [µM] | EC50 (Hepatitis C virus [4]) [µM] | Ratio CC50/EC50 [5] | inhibition (Hepatitis C virus [1]) | inhibition (Hepatitis C virus [2]) | Ratio CC50/EC50 [6] | EC50 (Hepatitis C virus [7]) [µM]
Cc1ccc(CN(Cc2cc3cc(C)ccc3[nH]c2=O)C(=O)c2ccc(CN3CCN(C)CC3)cc2)cc1 | 92 | 99 | < 25 |  |  |  |  |  | 
O=C1CC(c2nc3ccccc3[nH]2)CN1C1CCCCC1 (stereo unspecified) | 19 | 72 | > 200 | 15.6 | >13 |  |  |  | 
O=C(O)C1CC(=O)N(CCc2c[nH]c3ccccc23)C1 (stereo unspecified) | 22 | 51 | > 200 | 48.5 | >4 |  |  |  | 
CC(C(N)=O)n1c(-c2ccccc2)cc2c1CCCC2 (stereo unspecified) | 50 | 83 | 156 | 15.4 | >10 |  |  |  | 
NC(=O)Cn1c(-c2ccccc2)cc2c1CCCC2 | 37 | 48 | > 200 |  |  |  |  |  | 
CCn1cc(C(=O)Nc2ccccc2C(N)=O)c(=O)c2cc(OC)ccc21 | 17 | 65 | 85.6 | 20.6 | 4 |  |  |  | 
O=C(O)C1CCCN(S(=O)(=O)c2ccccc2)C1 (racemic) |  | 62 | > 200 | 28.1 | >7 | inactive |  |  | 
O=C(O)c1cc(-c2ccncc2)nc2ccccc12 |  | 49 | > 200 |  |  | inactive |  |  | 
C[C@@]12C[C@@H]3C(=O)Nc4ccccc4C(=O)N3[C@@H]1CCCCC2=O (racemic) |  |  | > 200 |  |  | inactive | inactive |  | 
Cc1cccc(N2CC(c3nc4ccccc4[nH]3)CC2=O)c1 (stereo unspecified) | 21 | 77 | > 200 | 17.3 | >12 |  |  |  | 
Cc1nn(Cc2ccccc2)c(C)c1CC(=O)O |  | 14 | > 200 |  |  | inactive |  |  | 
CC1CN(C(=O)c2ccccc2)c2ccccc2NC1=O (stereo unspecified) | 21 | 77 | > 200 | 14.1 | >14 |  |  |  | 
Cc1nc2c(c(C)nn2-c2ccccc2)c(C)c1CCC(=O)O |  | 78 | > 200 | 11.7 | >17 | inactive |  |  | 
COc1cccc(C(=O)Nc2cc(C)nc3ccc(C)cc23)c1 | 88 | 99 | < 25 |  |  |  |  |  | 
COC(=O)c1cc(C(=O)O)cc(-c2cc3c(n2Cc2ccccc2)CCCC3)c1 | 81 | 96 | 45.6 | 9.9 | >5 |  |  | >1 | 35.8
CCOC(=O)[C@@H](C)N1C(=O)C(=O)c2ccccc21 | 19 | 85 | > 200 | 7.3 | >27 |  |  |  | 
Cc1ccc2[nH]c(=O)c(CN(CCc3ccccc3)C(=O)c3ccc(OCCN(C)C)cc3)cc2c1 | 45 | 61 | > 200 | 24.8 | >8 |  |  |  | 
CC(C)(C)OC(=O)N1CC(=O)[C@]2(C)CCN(Cc3ccccc3)[C@@H]2C1 (relative stereo) | 73 | 98 | 115 | 6 | >19 |  |  | 5 | 24.3
COc1ccc(NS(=O)(=O)c2ccc(CN3C(=O)c4ccccc4C3=O)cc2)cc1 | 39 | 60 | > 200 | 22.5 | >9 |  |  |  | 

SMILES | inhibition at 50 µM (Hepatitis C virus [1]) [%] | inhibition at 50 µM (Hepatitis C virus [2]) [%] | CC50 [3] [µM] | EC50 (Hepatitis C virus [4]) [µM] | Ratio CC50/EC50 [5] | inhibition (Hepatitis C virus [1]) | inhibition (Hepatitis C virus [2]) | Ratio CC50/EC50 [6] | EC50 (Hepatitis C virus [7]) [µM]
O=C(O)c1nn(Cc2ccccc2)c2ccccc12 |  | 46 | > 200 |  |  | inactive |  |  | 
Cc1ccc2[nH]c(=O)c(CN(Cc3ccccc3)C(=O)c3ccc(NC(=N)N)cc3)cc2c1 |  | 44 | > 200 |  |  | inactive |  |  | 
O=C(O)CCn1c(-c2ccccc2)cc2ccccc21 | 26 | 54 |  |  |  |  |  |  | 
CCOC(=O)C(C)n1c(-c2ccccc2)cc2c1CCCC2 (racemic) | 74 | 95 | 84.3 | 13.7 | 6 |  |  | 6 | 13.2
CC1(CO)CCN2CCCCC21 (racemic) | 50 | 25 | > 200 |  |  |  |  |  | 
O=C1CC(c2nc3ccccc3[nH]2)CN1Cc1ccccc1 (stereo unspecified) |  | 67 | > 200 | 21.1 | >9 | inactive |  |  | 
C=CCn1c(-c2ccccc2)cc2c1CCCC2 | 35 | 69 | 119 | 32.1 | 4 |  |  |  | 
CC(=O)N[C@@]12CCN(C(=O)OC(C)(C)C)C[C@@H]1CN(C(=O)OC(C)(C)C)C2 (racemic) |  | 43 | > 200 |  |  | inactive |  |  | 
Oc1ccccc1-c1cc2c(n1Cc1ccccc1)CCCC2 | 96 | 99 | 48.9 | 6.5 | 8 |  |  | 5 | 9.2
Br.CC(=O)[C@]12CCN(Cc3ccccc3)C[C@H]1[C@H](c1ccccc1)NC2 (racemic) |  | 76 | > 200 | 17.4 | >11 | inactive |  |  | 
Cc1nn(Cc2ccccc2)c(C)c1C(=O)O | 19 |  | > 200 |  |  |  | inactive |  | 
Cc1ccc2[nH]c(=O)c(CN(Cc3ccc(F)cc3)C(=O)c3ccc(NC(=N)N)cc3)cc2c1 | 54 | 29 | > 200 |  |  |  |  |  | 
CC(=O)c1cn(CC(=O)O)c2ccccc12 |  | 55 | > 200 |  |  | inactive |  |  | 
C[C@@]12CC3C(=O)N4[C@H](C[C@@]5(C)C(=O)CCCC[C@@H]45)C(=O)N3[C@@H]1CCCCC2=O (mixture of isomers) |  | 28 | > 200 |  |  | inactive |  |  | 
c1ccc(Cn2c(-c3cccnc3)cc3c2CCCC3)cc1 | 92 | 99 | < 25 |  |  |  |  |  | 
CCn1cc(-c2ccccc2)c(C(=O)O)c1C |  | 36 | > 200 |  |  | inactive |  |  | 
Br.CC(=O)N[C@]12CCN(Cc3ccccc3)C[C@H]1[C@H](c1ccccc1)NC2 (racemic) |  | 73 | > 200 | 4.9 | >41 | inactive |  |  | 
CCn1cc(-c2ccccc2)c(C(N)=O)c1C | 49 | 66 | > 200 | 23.6 | >8 |  |  |  | 
COc1ccc(CN2CC(C)n3c(nc4cccnc43)C2=O)c(OC)c1 (racemic) | 45 | 48 | > 200 |  |  |  |  |  | 
